Results: ChEMBL document CHEMBL4339256, “Antibacterial Salinaphthoquinones from a Strain of the Bacterium Salinispora arenicola Recovered from the Marine Sediments of St. Peter and St. Paul Archipelago, Brazil” (2019)
The source made the active and inactive calls. The rule behind the calls is not given here.

Legend:
[1] = test system: Escherichia coli; assay: Antimicrobial activity against Escherichia coli ATCC 25922 assessed as inhibition of microbial growth incubated for 24 hrs by broth microdilution assay; format: functional, organism-based
Method in brief: (§1)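 Strains first grown on Mueller Hinton agar 24 h at 35 ± 2 °C, aerobic. Colonies were suspended in sterile 0.85% (w/v) NaCl and diluted into Mueller Hinton broth to a final 5 × 10^5 CFU/mL. Broth microdilution followed CLSI (2015), with 2-fold serial dilutions of compound and rifampicin as positive control. Plates were incubated under the same conditions. MIC was read as the lowest concentration with no visible growth.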

[2] = test system: Staphylococcus aureus; assay: Antimicrobial activity against methicillin-resistant Staphylococcus aureus ATCC 43300 assessed as inhibition of microbial growth incubated for 24 hrs by broth microdilution assay; format: functional
Method in brief: (§2)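 Strains pre-grown on Mueller Hinton agar 24 h at 35 ± 2 °C aerobically; colonies suspended in 0.85% NaCl, then diluted in Mueller Hinton broth to a final 5 × 10^5 CFU/mL. Broth microdilution per CLSI (2015) with 2-fold serial compound dilutions; rifampicin positive control. Incubated as above; MIC read as lowest concentration with no visible growth.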

[3] = test system: Enterococcus faecalis; assay: Antimicrobial activity against Enterococcus faecalis ATCC 29212 assessed as inhibition of microbial growth incubated for 24 hrs by broth microdilution assay; format: functional; method in brief: as §1
[4] = test system: Enterococcus faecalis; assay: Antimicrobial activity against vancomycin-resistant Enterococcus faecalis ATCC 51212 assessed as inhibition of microbial growth incubated for 24 hrs by broth microdilution assay; format: functional; method in brief: as §2
[5] = test system: Staphylococcus aureus; assay: Antimicrobial activity against Staphylococcus aureus ATCC 29213 assessed as inhibition of microbial growth incubated for 24 hrs by broth microdilution assay; format: functional; method in brief: as §1

Structure (SMILES)	MIC [1]	MIC ([2]; ATCC 43300, 24 h) [µg/mL]	MIC ([3]; ATCC 29212, 24 h) [µg/mL]	MIC ([4]; ATCC 51212, 24 h) [µg/mL]	MIC ([5]; ATCC 29213, 24 h) [µg/mL]	MIC [2]	MIC [3]	MIC [4]	MIC [5]
Cc1cc(C)c(=O)oc1-c1c(O)c(C)cc2c1C(=O)C=C(N)C2=O	inactive	62	16	125	31				
CC(=O)CC1(C)Oc2c(C)cc3c(c2C1=O)C(=O)C=C(N)C3=O (stereo unspecified)		125	125	125	125				
Cc1cc2c(c(C(=O)[C@@H](C)C3OC4[C@H](C)C(OC(=O)[C@H]4C)C3C)c1O)C(=O)C=C(N)C2=O (stereo partly specified)						inactive	inactive	inactive	inactive
Cc1cc(C)c(=O)oc1-c1c(O)c(C)cc2c1C(=O)C(N)=CC2=O			125			inactive		inactive	inactive
Cc1cc2c(c(O)c1O)C(=O)C=C(N)C2=O	inactive		16			inactive		inactive	inactive
CO[C@H]1/C=C/O[C@@]2(C)Oc3c(C)c(O)c4c(O)c(c(/C=N/N5CCN(C)CC5)c(O)c4c3C2=O)NC(=O)/C(C)=C\C=C\[C@H](C)[C@H](O)[C@@H](C)[C@@H](O)[C@@H](C)[C@H](OC(C)=O)[C@@H]1C [RIFAMPIN]		≤ 0.03	≤ 0.03	≤ 0.03	≤ 0.03				
